Data taken from ChEMBL document CHEMBL5678799 (Biochem J, 2009).
Calls of active or inactive are those of the source. The calls are words filed in the database; no cut-off is given here.

How the values were obtained:
[1] = molecular target: Mitogen-activated protein kinase 9 (Homo sapiens) (UniProt P45984); experiment: Inhibition of recombinant human N-terminal His6-tagged JNK2alpha2 (1 to 424 residues) expressed in baculovirus infected Sf21 cells assessed as remaining activity at 1 uM using ATF2 as substrate incubated for 30 mins in presence of [gamma-33P]ATP by filter binding method relative to control
[2] = molecular target: Serine/threonine-protein kinase PAK 5 (Homo sapiens) (UniProt Q9P286); experiment: Inhibition of recombinant human N-terminal GST-tagged PAK5 (2 to 719 residues) expressed in Escherichia coli assessed as remaining activity at 1 uM using RRRLSFAEPG as substrate incubated for 30 mins in presence of [gamma-33P]ATP by filter binding method relative to control
Method in brief: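 Panel assays were run for 30 min at 21 °C, within the linear range for time and enzyme. […] Results are percent activity remaining relative to compound-free control, averaged from triplicate ± S.D.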

[3] = molecular target: Casein kinase II subunit alpha (Homo sapiens) (UniProt P68400); experiment: Inhibition of recombinant human N-terminal His6-tagged CK2alpha1 (2 to 391 residues) expressed in Escherichia coli assessed as remaining activity at 10 uM using RRRDDDSDDD as substrate incubated for 30 mins in presence of [gamma-33P]ATP by filter binding method relative to control
Method in brief: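 Radiometric panel assay run robotically at 21 °C for 30 min, linear in time and enzyme. […] Activity is expressed as percentage of the compound-omitted control, averaged from triplicates ± S.D.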

[4] = molecular target: Mitogen-activated protein kinase 1 (Homo sapiens) (UniProt P28482); experiment: Inhibition of recombinant human N-terminal GST-tagged ERK2 (2 to 360 residues) expressed in Escherichia coli assessed as remaining activity at 10 uM using MBP as substrate incubated for 30 mins in presence of [gamma-33P]ATP by filter binding method relative to control
Method in brief: (§1)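 Incubation was 30 min at room temperature (21 °C) under conditions linear with time and enzyme amount. Activity is reported as percent of control lacking compound, triplicate mean ± S.D.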

[5] = molecular target: Inhibitor of nuclear factor kappa-B kinase subunit epsilon (Homo sapiens) (UniProt Q14164); experiment: Inhibition of recombinant human N-terminal GST-tagged IKKepsilon (1 to 716 residues) expressed in baculovirus infected Sf21 cells assessed as remaining activity at 10 uM using MBP as substrate incubated for 30 mins in presence of [gamma-33P]ATP by filter binding method relative to control; method in brief: as §1
[6] = molecular target: SRSF protein kinase 1 (Homo sapiens) (UniProt Q96SB4); experiment: Inhibition of recombinant human N-terminal GST-tagged SRPK1 (2 to 654 residues) expressed in Escherichia coli assessed as remaining activity at 10 uM using RSRSRSRSRSRSRSR as substrate incubated for 30 mins in presence of [gamma-33P]ATP by filter binding assay relative to control; method in brief: as §1
[7] = molecular target: Mitogen-activated protein kinase; ERK1/ERK2 (Homo sapiens) (UniProt P27361+P28482); experiment: Inhibition of ERK1/2 in serum starved/PMA-stimulated HEK293 cells assessed as reduction in RSK phosphorylation at S380 residues at 1 uM incubated for 30 mins by immunoblot analysis; type: cell-based
[8] = molecular target: mTORC1 (Homo sapiens) (UniProt P42345+Q8N122+Q9BVC4); details: HEK293, dose 30.0 nM, time 30.0 min
[9] = molecular target: mTORC2 (Homo sapiens) (UniProt P42345+Q6R327+Q9BVC4+Q9BPZ7); details: HEK293, dose 30-1000 nM, time 30.0 min

Serine/threonine-protein kinase PAK 5 (Homo sapiens), sequence (Q9P286 whole entry, looked up, the tested form may be a part): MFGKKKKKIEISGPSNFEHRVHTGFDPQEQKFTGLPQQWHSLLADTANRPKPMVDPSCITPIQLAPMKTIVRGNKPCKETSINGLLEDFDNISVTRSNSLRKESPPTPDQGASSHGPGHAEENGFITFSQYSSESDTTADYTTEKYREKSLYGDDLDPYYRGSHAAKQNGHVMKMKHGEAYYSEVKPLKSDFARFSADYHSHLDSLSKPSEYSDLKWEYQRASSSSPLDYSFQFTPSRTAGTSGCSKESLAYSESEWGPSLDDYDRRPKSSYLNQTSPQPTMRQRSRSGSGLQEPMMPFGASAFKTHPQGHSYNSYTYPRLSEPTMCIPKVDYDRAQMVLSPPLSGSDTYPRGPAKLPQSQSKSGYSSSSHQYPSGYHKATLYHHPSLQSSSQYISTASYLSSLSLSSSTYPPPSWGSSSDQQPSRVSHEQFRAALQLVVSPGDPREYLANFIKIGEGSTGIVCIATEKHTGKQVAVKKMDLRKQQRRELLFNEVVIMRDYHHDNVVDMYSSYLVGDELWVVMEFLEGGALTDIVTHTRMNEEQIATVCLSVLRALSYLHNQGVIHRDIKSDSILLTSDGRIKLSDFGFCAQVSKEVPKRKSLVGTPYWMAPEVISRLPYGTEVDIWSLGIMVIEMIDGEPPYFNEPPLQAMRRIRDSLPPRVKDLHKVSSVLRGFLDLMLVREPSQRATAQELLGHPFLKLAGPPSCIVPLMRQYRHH
SRSF protein kinase 1 (Homo sapiens), sequence (Q96SB4 whole entry, the tested form may be a part): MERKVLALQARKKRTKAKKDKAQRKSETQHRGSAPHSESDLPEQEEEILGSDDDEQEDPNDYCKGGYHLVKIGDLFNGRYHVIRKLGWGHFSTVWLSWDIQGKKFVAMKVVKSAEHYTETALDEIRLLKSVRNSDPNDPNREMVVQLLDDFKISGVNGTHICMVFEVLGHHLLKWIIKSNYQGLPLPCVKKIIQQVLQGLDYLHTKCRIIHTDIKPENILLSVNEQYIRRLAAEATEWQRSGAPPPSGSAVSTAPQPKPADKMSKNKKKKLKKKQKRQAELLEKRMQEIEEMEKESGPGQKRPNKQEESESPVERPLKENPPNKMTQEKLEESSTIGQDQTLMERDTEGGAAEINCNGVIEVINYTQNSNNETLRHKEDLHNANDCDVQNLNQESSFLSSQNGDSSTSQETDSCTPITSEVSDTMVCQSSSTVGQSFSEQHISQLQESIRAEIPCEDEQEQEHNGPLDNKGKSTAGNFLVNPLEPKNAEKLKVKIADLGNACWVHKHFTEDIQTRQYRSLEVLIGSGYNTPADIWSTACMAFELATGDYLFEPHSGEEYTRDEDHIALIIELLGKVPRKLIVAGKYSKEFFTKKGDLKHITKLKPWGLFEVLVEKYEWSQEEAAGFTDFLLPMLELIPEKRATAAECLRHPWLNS
Mitogen-activated protein kinase 9 (Homo sapiens), sequence (P45984 whole entry, looked up, the tested form may be a part): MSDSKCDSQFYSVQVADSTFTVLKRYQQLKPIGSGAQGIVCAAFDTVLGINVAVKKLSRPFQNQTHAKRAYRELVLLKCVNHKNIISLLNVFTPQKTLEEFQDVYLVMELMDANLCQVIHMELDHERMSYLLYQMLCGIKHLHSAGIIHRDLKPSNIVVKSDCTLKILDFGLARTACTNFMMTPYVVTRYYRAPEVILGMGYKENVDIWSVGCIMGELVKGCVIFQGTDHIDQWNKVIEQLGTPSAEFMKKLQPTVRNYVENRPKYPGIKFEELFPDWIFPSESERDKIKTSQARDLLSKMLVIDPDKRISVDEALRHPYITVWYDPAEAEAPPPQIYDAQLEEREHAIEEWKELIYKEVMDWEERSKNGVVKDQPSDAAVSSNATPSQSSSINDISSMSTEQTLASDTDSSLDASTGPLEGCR
Casein kinase II subunit alpha (Homo sapiens), sequence (P68400 whole entry, looked up, the tested form may be a part): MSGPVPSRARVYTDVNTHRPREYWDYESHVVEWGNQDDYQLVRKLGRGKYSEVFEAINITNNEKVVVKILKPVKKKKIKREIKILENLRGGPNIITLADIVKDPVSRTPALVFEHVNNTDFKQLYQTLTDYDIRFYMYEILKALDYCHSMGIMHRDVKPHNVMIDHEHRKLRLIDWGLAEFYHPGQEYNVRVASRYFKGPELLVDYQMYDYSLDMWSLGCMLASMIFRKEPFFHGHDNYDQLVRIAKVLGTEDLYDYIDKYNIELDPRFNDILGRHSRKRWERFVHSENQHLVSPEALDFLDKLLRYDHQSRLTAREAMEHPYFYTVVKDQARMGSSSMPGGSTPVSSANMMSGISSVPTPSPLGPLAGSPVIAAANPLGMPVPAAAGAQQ
Inhibitor of nuclear factor kappa-B kinase subunit epsilon (Homo sapiens), sequence (Q14164 whole entry, the tested form may be a part): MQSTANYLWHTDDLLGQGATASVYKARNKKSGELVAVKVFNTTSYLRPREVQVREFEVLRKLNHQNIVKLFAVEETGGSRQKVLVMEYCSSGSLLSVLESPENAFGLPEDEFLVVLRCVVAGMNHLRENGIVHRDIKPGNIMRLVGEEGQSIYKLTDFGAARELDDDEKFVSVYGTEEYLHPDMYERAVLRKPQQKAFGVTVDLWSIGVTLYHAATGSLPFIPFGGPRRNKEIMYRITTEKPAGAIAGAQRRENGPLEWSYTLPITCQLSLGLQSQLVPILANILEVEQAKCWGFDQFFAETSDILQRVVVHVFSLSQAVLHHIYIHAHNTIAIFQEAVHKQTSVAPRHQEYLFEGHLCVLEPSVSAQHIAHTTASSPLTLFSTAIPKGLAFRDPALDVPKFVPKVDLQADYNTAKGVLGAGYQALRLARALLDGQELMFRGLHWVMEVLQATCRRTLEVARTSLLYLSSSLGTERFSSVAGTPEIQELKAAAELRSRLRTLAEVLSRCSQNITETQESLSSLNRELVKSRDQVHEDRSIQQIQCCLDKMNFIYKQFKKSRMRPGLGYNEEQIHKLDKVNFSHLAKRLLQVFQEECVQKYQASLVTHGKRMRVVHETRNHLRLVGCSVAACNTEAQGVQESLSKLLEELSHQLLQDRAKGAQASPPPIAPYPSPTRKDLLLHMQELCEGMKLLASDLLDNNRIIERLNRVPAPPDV
Mitogen-activated protein kinase; ERK1/ERK2 (Homo sapiens), sequence (P27361 whole entry, looked up): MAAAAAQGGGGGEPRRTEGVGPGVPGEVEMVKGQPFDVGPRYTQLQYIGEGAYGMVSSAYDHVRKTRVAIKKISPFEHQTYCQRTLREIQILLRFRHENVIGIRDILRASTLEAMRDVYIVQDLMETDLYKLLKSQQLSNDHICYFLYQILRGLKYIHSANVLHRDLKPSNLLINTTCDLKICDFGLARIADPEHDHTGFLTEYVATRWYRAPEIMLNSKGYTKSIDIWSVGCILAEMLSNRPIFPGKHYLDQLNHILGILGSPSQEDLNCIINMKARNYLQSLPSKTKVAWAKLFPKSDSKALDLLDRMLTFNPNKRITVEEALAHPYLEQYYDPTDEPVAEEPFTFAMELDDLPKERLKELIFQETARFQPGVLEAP
Mitogen-activated protein kinase; ERK1/ERK2 (Homo sapiens), sequence (P28482 whole entry, looked up): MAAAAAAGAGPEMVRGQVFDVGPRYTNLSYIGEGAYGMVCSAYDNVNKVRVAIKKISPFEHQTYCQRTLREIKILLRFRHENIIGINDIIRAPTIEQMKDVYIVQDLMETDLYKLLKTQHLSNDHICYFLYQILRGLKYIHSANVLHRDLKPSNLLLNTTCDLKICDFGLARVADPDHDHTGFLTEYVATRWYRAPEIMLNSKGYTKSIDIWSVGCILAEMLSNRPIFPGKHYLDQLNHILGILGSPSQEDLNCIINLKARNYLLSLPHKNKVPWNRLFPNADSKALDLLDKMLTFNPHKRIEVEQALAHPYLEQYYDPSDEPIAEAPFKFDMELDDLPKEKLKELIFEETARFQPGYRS
Mitogen-activated protein kinase 1 (Homo sapiens), sequence (P28482 whole entry, the tested form may be a part): as the sequence (P28482 whole entry, looked up) above

## COc1ccc(-c2ccc3c(N4CCOCC4)nc(N4C[C@@H](C)O[C@@H](C)C4)nc3n2)cc1CO [Ku-0063794]
[1]
  Activity: 101%
[2]
  Activity: 101%
[3]
  Activity: 85%
[4]
  Activity: 92%
[5]
  Activity: 100%
[6]
  Activity: 94%
[7]
  inhibition: inactive
[8]
  inhibition: Active
[9]
  inhibition: Dose-Dependent Effect
